According to ChEMBL document CHEMBL1649368, “Novel isatinyl thiosemicarbazones derivatives as potential molecule to combat HIV-TB co-infection” (Eur J Med Chem, 2011):
≈ marks a conversion by molar mass, not a printed value.

Legend:
[1] = Cytotoxicity against human MT4 cells after 5 days by spectrophotometry; format: cell-based
Method in brief: (§1)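 MT-4 cells were grown in RPMI-1640 DM with 10% heat-inactivated calf serum and gentamicin. HIV-1 IIIB (100 CCID50) or mock infection was run in parallel with compounds in triplicate, at 37 °C and 5% CO2 for 5 days. Viability was read by MTT spectrophotometry. EC50 was the 50% reduction in virus cytopathic effect; CC50 was the 50% loss of mock-infected cell viability.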

[2] = test system: Mycobacterium tuberculosis; test: Antimycobacterial activity against Mycobacterium tuberculosis H37Ra by agar dilution method; format: functional
Method in brief: (§2)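 Log-phase MTB was tested by agar dilution on Middlebrook 7H11 with OADC, following NCCLS guidance. MIC was the lowest concentration giving complete growth inhibition, determined in triplicate.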

[3] = test system: Human immunodeficiency virus 1; test: Antiviral activity against HIV1 3B infected in human MT4 cells assessed as protection against virus-induced cytopathogenicity after 5 days by microtiter plate analysis; format: functional, organism-based; conditions: Human immunodeficiency virus 1, 3B, MT4, 120 h; method in brief: as §1
[4] = molecular target: T1, Isocitrate lyase (Mycobacterium tuberculosis) (UniProt P9WKK7); test: Inhibition of Mycobacterium tuberculosis isocitrate lyase […]
T1 sequence (whole entry): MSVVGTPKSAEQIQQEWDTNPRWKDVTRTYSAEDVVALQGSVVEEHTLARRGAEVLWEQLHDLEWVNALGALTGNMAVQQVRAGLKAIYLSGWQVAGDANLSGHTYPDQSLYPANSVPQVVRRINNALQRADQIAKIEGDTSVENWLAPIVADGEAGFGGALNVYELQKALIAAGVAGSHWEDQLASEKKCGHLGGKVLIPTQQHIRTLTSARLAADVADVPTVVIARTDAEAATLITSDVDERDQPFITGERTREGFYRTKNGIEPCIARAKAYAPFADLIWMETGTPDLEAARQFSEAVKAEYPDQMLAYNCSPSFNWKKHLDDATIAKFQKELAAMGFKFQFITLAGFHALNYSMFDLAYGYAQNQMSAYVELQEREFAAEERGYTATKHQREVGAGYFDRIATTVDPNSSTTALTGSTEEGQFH
Method in brief: (§3)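 Isocitrate lyase activity was measured at 37 °C as glyoxylate-phenylhydrazone formation from isocitrate with phenylhydrazine, MgCl2 and 2-mercaptoethanol in potassium phosphate buffer. After 10 min the mixture was diluted and absorbance read at 324 nm. Test compounds were added from a 10 mM solution; the 3-nitropropionic acid reference came from a 100 mM solution. % inhibition = (control − test)/control × 100.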

[5] = molecular target: T1, Isocitrate lyase (Mycobacterium tuberculosis); test: Inhibition of Mycobacterium tuberculosis isocitrate lyase at 100 mM; method in brief: as §3
[6] = test system: Mycobacterium tuberculosis; test: Antimycobacterial activity against Mycobacterium tuberculosis H37Ra assessed as inhibition of bacterial growth in log phase by agar dilution method; format: functional; method in brief: as §2
[7] = test system: Mycobacterium tuberculosis; test: Antimycobacterial activity against Mycobacterium tuberculosis H37Ra assessed as inhibition of bacterial growth in dormant phase; format: functional
Method in brief: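 MTB grown in 7H9 with glycerol, OADC and Tween 80 at 37 °C with rolling to OD600 ~0.6, then washed and held in PBS 6 weeks at 37 °C. Starved cells (~1×10^7 in 1 mL PBS) were exposed to compounds in DMSO at various concentrations for 7 days with shaking. After washing, dilutions were plated on antibiotic-free 7H11 and counted after 4 weeks. MIC was complete growth inhibition, in triplicate.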

[8] = molecular target: Human immunodeficiency virus type 1 reverse transcriptase (Human immunodeficiency virus 1, UniProt Q72547); test: Inhibition of HIV1 reverse transcriptase
Method in brief: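 The radiometric reaction used wild-type RT in 50 mM Tris-HCl pH 7.8 with DTT, glutathione, EDTA, KCl, MgCl2, BSA, Triton X-100, poly(rC)·oligo(dG) template/primer and [3H]dGTP. It ran 15 min at 37 °C, was stopped with carrier DNA, pyrophosphate and TCA, and held on ice 30 min.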

Row | Structure (SMILES) | CC50 at 120 h [1] [µM] | MIC [2] [µM] | EC50 [3] [µM] | inhibition [4] [%] | inhibition [5] [%] | MIC [6] [µM] | MIC [7] [µM] | IC50 [8] [µM]
1 | O=C1/C(=N\NC(=S)NO)c2cc(F)ccc2N1CN1CCN(c2ccc(Cl)cc2)CC1 | 194 | 3.37 (≈ 1.56 µg/mL) | 6.85 | 18.5 | – | – | – | –
2 | O=C(O)CC[N+](=O)[O-] | – | – | – | – | 66 | – | – | –
3 | CONC(=S)N/N=C1\C(=O)N(CN2CCN(c3ccc(Cl)cc3)CC2)c2ccc(C)cc21 | 300 | 3.3 (≈ 1.56 µg/mL) | 1.69 | 9.49 | – | 0.65 (≈ 0.307 µg/mL) | 20.4 (≈ 9.64 µg/mL) | 11.5
4 | CONC(=S)N/N=C1\C(=O)N(CN2CCN(c3cc4c(cc3F)c(=O)c(C(=O)O)cn4C3CC3)CC2)c2ccc(C)cc21 | 232 | 0.66 (≈ 0.401 µg/mL) | 9.22 | 63.4 | – | – | – | –
5 | CONC(=S)N/N=C1\C(=O)N(CN2CCOCC2)c2ccc(F)cc21 | 274 | 4.25 (≈ 1.56 µg/mL) | 28.9 | 15.9 | – | 3.37 (≈ 1.24 µg/mL) | 13.5 (≈ 4.95 µg/mL) | –
6 | CCN(CC)CN1C(=O)/C(=N\NC(=S)NOC)c2cc(C)ccc21 | 573 | 8.96 (≈ 3.13 µg/mL) | 53.3 | 18.9 | – | – | – | –
7 | CCn1cc(C(=O)O)c(=O)c2cc(F)c(N3CCN(CN4C(=O)/C(=N\NC(=S)NO)c5cc(C)ccc54)C(C)C3)c(F)c21 (stereo unspecified) | 244 | 0.65 (≈ 0.399 µg/mL) | 11.7 | – | – | 0.64 (≈ 0.393 µg/mL) | 34.6 (≈ 21.2 µg/mL) | –
8 | CONC(=S)N/N=C1\C(=O)N(CN2CCN(c3ccc(Cl)cc3)CC2)c2ccc(Cl)cc21 | 229 | 6.34 (≈ 3.13 µg/mL) | 2.43 | 6.38 | – | 6.82 (≈ 3.37 µg/mL) | 27.3 (≈ 13.5 µg/mL) | 0.25
9 | CCn1cc(C(=O)O)c(=O)c2cc(F)c(N3CCN(CN4C(=O)/C(=N\NC(=S)NOC)c5cc(Cl)ccc54)CC3)cc21 | 193 | 0.65 (≈ 0.4 µg/mL) | 19.2 | – | – | 0.63 (≈ 0.388 µg/mL) | 19.6 (≈ 12.1 µg/mL) | –
10 | CONC(=S)N/N=C1\C(=O)N(CN2CCN(c3ccc(OC)cc3)CC2)c2ccc(C)cc21 | 324 | 6.68 (≈ 3.13 µg/mL) | 9.82 | 23.3 | – | 0.16 (≈ 0.075 µg/mL) | 9.74 (≈ 4.56 µg/mL) | –
11 | CONC(=S)N/N=C1\C(=O)N(CN2CCN(c3ccc(Cl)cc3)CC2)c2ccc(F)cc21 | 347 | 3.27 (≈ 1.56 µg/mL) | 3.77 | 28.4 | – | 0.67 (≈ 0.32 µg/mL) | 42.1 (≈ 20.1 µg/mL) | 16.7
12 | Cc1ccc2c(c1)/C(=N/NC(=S)NO)C(=O)N2CN1CCN(c2ccc(Cl)cc2)CC1 | 335 | 6.82 (≈ 3.13 µg/mL) | 6.1 | 11 | – | – | – | 23.4
